Measured values from different studies.
Each line is one published result; the experiments were not run side by side.
Target: RAC-alpha serine/threonine-protein kinase (AKT1, Homo sapiens, UniProt P31749)

Structure (SMILES) | read-out | mode | method | tested at | endpoint | result
FC(F)(F)Oc1cccc(-c2cnc3ccc(-c4ccncc4)nn23)c1 | enzyme activity | inhibitor | radiometric | 5 µM | activity vs control | 104%
COCCOc1nc(-c2ccc(Cl)nc2)nc2c1CN(C(=O)c1ncn3ccccc13)CC2 | cell-free assay | – | competition with immobilised ligand | 0.1 µM | remaining binding | 82%
CNC(=O)c1cc(Oc2ccc(NC(=O)Nc3ccc(Cl)c(C(F)(F)F)c3)cc2)ccn1 | enzyme activity | inhibitor | – | 10 µM | inhibition | -3%
Cn1c(=O)n(-c2ccc(C(C)(C)C#N)cc2)c2c3cc(-c4cnc5ccccc5c4)ccc3ncc21 | enzyme activity | inhibitor | – | 10 µM | remaining activity | 126%
CCCOc1ccc([C@H]2[C@H](C(=O)O)[C@@H](c3ccc4c(c3)OCO4)CN2CC(=O)Nc2c(CC)cccc2CC)cc1 | cell-free assay | – | competition with immobilised ligand | 1 µM | remaining binding | 97%
CC(C)(O)[C@H]1CC[C@H](Nc2ccc3ncc(-c4cccc(C(F)(F)F)c4)n3n2)CC1 | enzyme activity | inhibitor | – | 1 µM | remaining activity | 93.2%
Oc1cccc(-c2nc(N3CCOCC3)c3oc4ncccc4c3n2)c1 | cell-free assay | – | – | 0.5 µM | remaining signal | 95.3%
Cc1ccc(Nc2nccc(N(C)c3ccc4c(C)n(C)nc4c3)n2)cc1S(N)(=O)=O | enzyme activity | inhibitor | – | 0.3 µM | inhibition | -7%
CNC(=O)Nc1ccc2c(c1)[C@@]1(CC2)OC(=O)N(CC(=O)N(Cc2ccc(F)cc2)[C@@H](C)C(F)(F)F)C1=O | cell-free assay | – | competition with immobilised ligand | 1 µM | remaining binding | 77%
CCN(CC)c1ccc(C2=NNC(=O)CC2C)cc1[N+](=O)[O-] (stereo not drawn) | enzyme activity | inhibitor | – | 10 µM | remaining activity | 81%
COc1cc2ncnc(Nc3ccc(Oc4ccccc4)c(C)c3C)c2cc1OC | enzyme activity | inhibitor | – | 1 µM | inhibition | 2%
Cc1ccc(C(=O)NCc2ccsc2)cc1C#Cc1cn(C(C)C)c2ncnc(N)c12 | enzyme activity | inhibitor | – | 1 µM | activity vs control | 94%
Cc1sc(C(=O)NC2COC2)cc1-n1cc(NC(=O)Nc2c(F)cccc2Cl)cn1 | enzyme activity | inhibitor | – | 10 µM | remaining activity | 105%
CC(C)(C)C(=O)c1sc(NC2CCCCC2)nc1N | enzyme activity | inhibitor | – | 10 µM | remaining activity | 90%
CN(C)C1CCN(CC#Cc2nn(C3CCCC3)c3nc(NCc4ccccc4)ncc23)C1 (stereo not drawn) | enzyme activity | inhibitor | FRET | 10 µM | inhibition | 7%
O=C1Nc2ccc(Cl)cc2C1=Cc1cc(Cl)c(O)c(Cl)c1 | cell-free assay | – | – | 0.5 µM | remaining signal | 97.9%
COc1cc(F)ccc1-c1ncnc(Nc2cccc(C[S@](C)(=N)=O)c2)n1 | enzyme activity | inhibitor | – | 10 µM | activity vs control | 108%
Cn1cncc1C1=CN(c2ncnc3[nH]cnc23)CCS1 | enzyme activity | inhibitor | radiometric | 2 µM | inhibition | 83.7%

Structure (SMILES) | read-out | mode | method | tested at | endpoint | result
COc1cc(Cl)c(C(=O)N[C@@H](CN[C@H]2CC[C@@H](N)CC2)Cc2ccc(C#N)cc2)cc1-c1ccc(CN[C@H](C)c2ccc(C)cc2)o1 | enzyme activity | inhibitor | – | 1 µM | remaining activity | 85%
Nc1ncnc2occ(-c3ccc(NC(=O)Nc4cc(C(F)(F)F)ccc4F)cc3)c12 | cell-free assay | inhibitor | – | 20 µM | remaining signal | 100%
CCCOc1ccc(OC)c(F)c1C(=O)c1ccc(C(=O)N[C@@H]2CNC[C@H]2NC(=O)c2ccc3[nH]ncc3c2)cc1 | enzyme activity | inhibitor | – | 10 µM | remaining activity | 20%
Oc1ccc(-c2nc(-c3ccncc3)c(-c3ccc(F)cc3)[nH]2)cc1 | cell-free assay | – | – | 0.5 µM | remaining signal | 101%
Cn1cnc(Br)c1C1=CN(c2ncnc3[nH]cnc23)CCS1 | enzyme activity | inhibitor | radiometric | 50 nM | inhibition | 26.5%
Nc1nc(Nc2ccc(S(N)(=O)=O)cc2)nn1C(=O)c1c(F)cccc1F | cell-free assay | – | – | 0.5 µM | remaining signal | 120%
CN(C)C(=O)Cn1cc(-c2nc([C@@](C)(c3ccc(-c4cnc(N)nc4)cc3)C3CC3)no2)cn1 | cell-free assay | – | competition with immobilised ligand | 1 µM | remaining binding | 94%
Cc1ccc(NC(=O)c2ccc(C)c(C(F)(F)F)c2)cc1C#Cc1nn(C2CCC(O)CC2)c2ncnc(N)c12 (stereo not drawn) | cell-free assay | – | – | 10 µM | remaining signal | 101%
Cc1ccc(C(=O)Nc2ccc(CN3CCN(C)CC3)c(C(F)(F)F)c2)cc1C#Cc1cnc2cccnn12 | enzyme activity | inhibitor | – | 23.5 nM | remaining activity | 65%
CCCS(=O)(=O)Nc1ccc(F)c(C(=O)c2c[nH]c3ncc(-c4ccc(Cl)cc4)cc23)c1F | enzyme activity | inhibitor | – | 1 µM | inhibition | < 20%
O=C1CCc2cc(Nc3cc(OC4CCOCC4)c([N+](=O)[O-])cc3Cl)ccc2N1 | cell-free assay | – | competition with immobilised ligand | 1 µM | remaining binding | 98%
COc1cc(Nc2cnc(C#N)c(O[C@H](C)CN(C)C)n2)ncc1-c1cnn(C)c1 | enzyme activity | inhibitor | radiometric | 1 µM | remaining activity | 98%
CCS(=O)(=O)c1cc2cc(C[C@@](O)(CC(C)(C)c3ccc(F)cc3C(N)=O)C(F)(F)F)[nH]c2cn1 | cell-free assay | – | competition with immobilised ligand | 1 µM | remaining binding | 86%
Cc1cc(NC(=O)c2cccc3cc(-c4cccc5[nH]nc(N)c45)ccc23)ccc1F | enzyme activity | inhibitor | – | 0.1 µM | activity vs control | 107%
CNCc1ccccc1-c1csc([C@@H](C)Nc2nc(C)nc3cc(OC)c(OC)cc23)c1 | cell-free assay | – | competition with immobilised ligand | 1 µM | remaining binding | 100%
CC/C(=N\NC(=O)NCc1cccc(O)c1)c1ccc(O)c(C)c1O | enzyme activity | inhibitor | – | 0.1 µM | inhibition | 0.1%
COc1ccc2c(c1)O[C@@H](c1ccc(OC)c(OC)c1)C[C@H]2NC(=O)C1(c2ccc3c(c2)OC(F)(F)O3)CC1 | cell-free assay | – | competition with immobilised ligand | 1 µM | remaining binding | 100%
CS(=O)(=O)Nc1cccc(-c2csc(NC(=O)CSc3nc4nccnc4c(=O)n3CCc3ccccc3)n2)c1 | enzyme activity | inhibitor | – | 10 µM | inhibition | 1%
